ChEMBL document CHEMBL1124344, “5-Piperazinylalkyl-2(3H)-oxazolones with neuroleptic activity” (J Med Chem, 1989)

Tests used:
Rattus norvegicus [1] = test: Activity to evoke catalepsy in rats, by administering perorally at a dose of 40 mg/kg; assay type: functional; conditions: route oral
Summary of the method: (§1)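 Rats fasted overnight and given oral doses in arabic gum suspension (10 mL/kg), 1 h before screening or 1 and 5 h before profile testing. Forelegs placed on a horizontal bar 7 cm high, three times at 5-min intervals. Immobility of at least 15 s counts as catalepsy. ED50 is the dose giving catalepsy in 50% of rats, by probit analysis. Parenthetical entries give the maximal dose and percent activity.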

[2] = Lethal dose in mice (LD50) following i.p. dosing; assay type: toxicity, organism-based; conditions: mouse, in vivo, ip
Summary of the method: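 Acute toxicity tested in mice by the intraperitoneal route. LD50 is the dose killing 50% of treated mice, computed by Finney probit analysis; values are approximate.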

Mus musculus [3] = test: Antagonistic activity against amphetamine-induced Hypermobility in mice, by administering perorally at a dose of 10 mg/kg; assay type: functional; conditions: route oral
Summary of the method: (§2)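 Male mice in groups of five, fasted overnight, given oral drug in arabic gum suspension (10 mL/kg) 1 or 5 h ahead. Amphetamine 4 mg/kg ip given 30 min after drug. Ten minutes later locomotion is recorded for 15 min in a photocell actophotometer. ED50 is 50% reduction versus control hypermotility, by probit analysis. Parenthetical entries give the maximal dose and percent activity.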

Rattus norvegicus [4] = test: Antagonistic activity against apomorphine-induced stereotypy in rats, by administering perorally at a dose of 40 mg/kg; assay type: functional; conditions: route oral
Summary of the method: (§3)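 Male rats fasted overnight and given oral doses in arabic gum suspension (10 mL/kg) 1 h, or 1 and 5 h, before challenge. Apomorphine 3 mg/kg iv, with stereotypy observed 20 min later. ED50 is the dose inhibiting stereotypy in 50% of rats, per Janssen's method. Parenthetical entries give the maximal dose and percent activity.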

Mus musculus [5] = test: Inhibition of spontaneous motor activity in mice, by administering perorally; assay type: functional; conditions: po
Summary of the method: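 Mice in groups of five were dosed orally with gum arabic suspensions at 10 mL/kg after an overnight fast, with a vehicle control group. Locomotion was counted for 10 min in a photocell activity cage, in at least two groups per dose. ED50, by probit analysis, is the dose giving 50% inhibition against controls.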

Rattus norvegicus [6] = test: Antagonistic activity against apomorphine-induced stereotypy in rats, by administering perorally at a dose of 100 mg/kg; assay type: functional; conditions: route oral; summary of the method: as §3
Mus musculus [7] = test: Inhibition of amphetamine-induced hypermobility in mice following p.o. administration.; assay type: functional; conditions: po
Summary of the method: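 Compounds were given orally to male mice (gum arabic suspension, 10 mL/kg, fasted) in groups of five. Amphetamine 4 mg/kg ip followed 30 min later. After another 10 min, motility was recorded for 15 min with a photocell actophotometer. ED50, by probit analysis, is the dose giving 50% reduction against controls.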

Rattus norvegicus [8] = test: Activity to evoke catalepsy in rats, by administering perorally at a dose of 100 mg/kg; assay type: functional; conditions: route oral, read-out: Inhibition; summary of the method: as §1
Rattus norvegicus [9] = test: Antagonistic activity against apomorphine-induced stereotypy in rats, by administering perorally; assay type: functional; conditions: po; summary of the method: as §3
Rattus norvegicus [10] = test: Activity to evoke catalepsy in rats, by administering perorally; assay type: functional; conditions: po; summary of the method: as §1
Mus musculus [11] = test: Antagonistic activity against amphetamine-induced Hypermobility in mice, by administering perorally at a dose of 100 mg/kg; assay type: functional; conditions: route oral; summary of the method: as §2
Mus musculus [12] = test: Inhibition of spontaneous motor activity in mice, by administering perorally at a dose of 125 mg/kg; assay type: functional; conditions: route oral
Summary of the method: (§4)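 Mice fasted overnight, then dosed orally with compound (weighed as base) suspended in arabic gum, 10 mL/kg, with vehicle controls; 1 h pretreatment for screening tests, 1 or 5 h for others. Groups of five; locomotor activity counted 10 min in photocell activity cage, at least two groups per dose. ED50 = dose giving 50% inhibition versus controls, by probit analysis.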

Rattus norvegicus [13] = test: Activity to evoke catalepsy in rats, by administering perorally at a dose of 20 mg/kg; assay type: functional; conditions: route oral, read-out: Inhibition; summary of the method: as §1
Mus musculus [14] = test: Antagonistic activity against amphetamine-induced Hypermobility in mice, by administering perorally at a dose of 20 mg/kg; assay type: functional; conditions: route oral; summary of the method: as §2
Rattus norvegicus [15] = test: Antagonistic activity against apomorphine-induced stereotypy in rats, by administering perorally at a dose of 20 mg/kg; assay type: functional; conditions: route oral; summary of the method: as §3
Rattus norvegicus [16] = test: Antagonistic activity against apomorphine-induced stereotypy in rats, by administering perorally at a dose of 150 mg/kg; assay type: functional; conditions: route oral; summary of the method: as §3
Rattus norvegicus [17] = test: Activity to evoke catalepsy in rats, by administering perorally at a dose of 150 mg/kg; assay type: functional; conditions: route oral; summary of the method: as §1
Mus musculus [18] = test: Inhibition of spontaneous motor activity in mice, by administering perorally at a dose of 20 mg/kg; assay type: functional; conditions: route oral; summary of the method: as §4
Mus musculus [19] = test: Inhibition of spontaneous motor activity in mice, by administering perorally at a dose of 100 mg/kg; assay type: functional; conditions: route oral; summary of the method: as §4
Rattus norvegicus [20] = test: Activity to evoke catalepsy in rats, by administering perorally at a dose of 200 mg/kg; assay type: functional; conditions: route oral; summary of the method: as §1
Rattus norvegicus [21] = test: Antagonistic activity against apomorphine-induced stereotypy in rats, by administering perorally at a dose of 200 mg/kg; assay type: functional; conditions: route oral; summary of the method: as §3

SMILES	LD50 [2]	ED50 (Mus musculus [5])	inhibition in vivo at 100 mg/kg (Rattus norvegicus [6])	ED50 (Mus musculus [7])	percent of rats showing catalepsy at 100 mg/kg (Rattus norvegicus [8])	inhibition in vivo at 100 mg/kg (Mus musculus [11])	other results
Oc1nc(-c2ccc(F)cc2)c(CCCN2CCN(c3ccccc3)CC2)o1	170 mg/kg	8 mg/kg	–	–	–	–	inhibition in vivo at 40 mg/kg (Rattus norvegicus [1]): 0%; inhibition in vivo at 10 mg/kg (Mus musculus [3]): 69%; inhibition in vivo at 40 mg/kg (Rattus norvegicus [4]): 0%
Oc1nc(-c2ccc(F)cc2)c(CCN2CCN(c3cc(Br)cc(Br)c3)CC2)o1	1000 mg/kg	15 mg/kg	0%	5.4 mg/kg	0%	–	–
Oc1nc(-c2ccc(F)cc2)c(CCN2CCN(c3cccc(Cl)c3)CC2)o1	> 1000 mg/kg	58.5 mg/kg	–	54.1 mg/kg	0%	–	ED50 (Rattus norvegicus [9]): 80 mg/kg
Oc1nc(-c2ccc(F)cc2)c(CCN2CCN(c3ccccc3)CC2)o1	> 2000 mg/kg	3.6 mg/kg	–	5.4 mg/kg	–	–	ED50 (Rattus norvegicus [10]): 87 mg/kg; ED50 (Rattus norvegicus [9]): 47.5 mg/kg
Oc1nc(-c2ccc(F)cc2)c(CCN2CCN(c3cccc(C(F)(F)F)c3)CC2)o1	> 1000 mg/kg	16.9 mg/kg	0%	11.6 mg/kg	0%	–	–
Oc1nc(-c2ccc(F)cc2)c(CCN2CCN(c3ccc(Cl)cc3)CC2)o1	> 1000 mg/kg	200 mg/kg	0%	–	0%	0%	–
Cn1c(-c2ccc(F)cc2)c(CCN2CCN(c3ccccc3)CC2)oc1=O	750 mg/kg	19.5 mg/kg	–	21 mg/kg	0%	–	ED50 (Rattus norvegicus [9]): 112 mg/kg
O=c1oc(CCN2CCN(c3ccccc3)CC2)c(-c2ccc(F)cc2)n1-c1ccccc1	> 1000 mg/kg	–	0%	–	0%	0%	inhibition in vivo at 125 mg/kg (Mus musculus [12]): 0%
Oc1nc(-c2ccc(F)cc2)c(CCN2CCN(c3cccc(Cl)c3Cl)CC2)o1	90 mg/kg	12.5 mg/kg	–	–	–	–	percent of rats showing catalepsy at 20 mg/kg (Rattus norvegicus [13]): 0%; inhibition in vivo at 20 mg/kg (Mus musculus [14]): 69%; inhibition in vivo at 20 mg/kg (Rattus norvegicus [15]): 0%
CCCCn1c(-c2ccc(F)cc2)c(CCN2CCN(c3ccccc3)CC2)oc1=O	750 mg/kg	16 mg/kg	–	15.4 mg/kg	–	–	inhibition in vivo at 150 mg/kg (Rattus norvegicus [16]): 40%; inhibition in vivo at 150 mg/kg (Rattus norvegicus [17]): 0%
Oc1nc(-c2ccc(F)cc2)c(CCN2CCN(c3ccc(Cl)c(Cl)c3Cl)CC2)o1	750 mg/kg	–	–	–	–	–	percent of rats showing catalepsy at 20 mg/kg (Rattus norvegicus [13]): 0%; inhibition in vivo at 20 mg/kg (Mus musculus [18]): 0%; inhibition in vivo at 20 mg/kg (Mus musculus [14]): 0%; inhibition in vivo at 20 mg/kg (Rattus norvegicus [15]): 0%
O=C(c1ccccc1)n1c(-c2ccc(F)cc2)c(CCN2CCN(c3ccccc3)CC2)oc1=O	750 mg/kg	4 mg/kg	–	9.3 mg/kg	–	–	inhibition in vivo at 150 mg/kg (Rattus norvegicus [16]): 40%; inhibition in vivo at 150 mg/kg (Rattus norvegicus [17]): 0%
COc1ccc(N2CCN(CCc3oc(O)nc3-c3ccc(F)cc3)CC2)cc1	> 1000 mg/kg	–	0%	–	0%	0%	inhibition in vivo at 100 mg/kg (Mus musculus [19]): 33%
O=c1oc(CCN2CCN(c3ccccc3)CC2)c(-c2ccc(F)cc2)n1Cc1ccccc1	1000 mg/kg	51 mg/kg	–	–	–	40%	ED50 (Rattus norvegicus [9]): 200 mg/kg; inhibition in vivo at 200 mg/kg (Rattus norvegicus [20]): 0%
Oc1nc(-c2ccc(F)cc2)c(CCN2CCN(c3ccccn3)CC2)o1	> 1000 mg/kg	38 mg/kg	–	–	0%	0%	inhibition in vivo at 200 mg/kg (Rattus norvegicus [21]): 30%
CC(=O)n1c(-c2ccc(F)cc2)c(CCN2CCN(c3cc(Cl)cc(Cl)c3)CC2)oc1=O	1000 mg/kg	4.5 mg/kg	10%	2.7 mg/kg	0%	–	–
